Activity calls are given as the source filed them. The rule behind the calls is not given here.
Key:
Quadruplex DNA [1] = test: Binding affinity to synthetic c-MYC G4 quadruplex DNA assessed as change in melting temperature at 10 molar equiv to DNA measured after 10 mins by circular dichroism melting analysis; type: nucleic-acid assay
Procedure, shortened: (§1)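 CD melting of folded DNA (G4 10 µM, duplex 15 µM) in 20 mM KCl, 5 mM KH2PO4 (pH 7.0), without and with 10 molar equivalents of ligand. Tm was taken from curve fitting, and ΔTm = Tm(DNA+ligand) − Tm(DNA). Runs were done in triplicate and averaged.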

[2] = Binding affinity to synthetic 20-mer hairpin duplex DNA assessed as change in melting temperature at 10 molar equiv to DNA measured after 10 mins by circular dichroism melting analysis; procedure, shortened: as §1
Quadruplex DNA [3] = test: Binding affinity to human telomeric 23 G4 quadruplex DNA assessed as change in melting temperature at 10 molar equiv to DNA measured after 10 mins by circular dichroism melting analysis; type: nucleic-acid assay; procedure, shortened: as §1
Quadruplex DNA [4] = test: Binding affinity to synthetic c-KIT1 G4 quadruplex DNA assessed as change in melting temperature at 10 molar equiv to DNA measured after 10 mins by circular dichroism melting analysis; type: nucleic-acid assay; procedure, shortened: as §1
Quadruplex DNA [5] = test: Binding affinity to synthetic BCL2 G4 quadruplex DNA assessed as change in melting temperature at 10 molar equiv to DNA measured after 10 mins by circular dichroism melting analysis; type: nucleic-acid assay; procedure, shortened: as §1
HCT-116 = test: Cytotoxicity against human HCT116 cells assessed as reduction in cell viability measured after 48 hrs by combined MTT assay; type: functional, cell-based; conditions: HCT-116, 48 h
Procedure, shortened: (§2)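 Cells were seeded at 10^4/well (HDF 10^3), grown 24 h, then treated 48 h at 5–100 µM in 0.5% v/v DMSO. Read-outs were MTT (1 h, 37 °C, absorbance 550 nm; Jurkat handled by centrifugation) combined with trypan blue live/dead counting into a survival index versus untreated cells. IC50 came from nonlinear regression, n = 6 per experiment ×3 (n = 18), mean ± SEM.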

Quadruplex DNA [6] = test: Binding affinity to synthetic BCL2 G4 quadruplex DNA up to 5:1 compound/DNA ratio by 1H-NMR analysis; type: nucleic-acid assay
Procedure, shortened: (§3)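 1H NMR titration of G4 DNA at 0.2 mM in H2O/D2O 9:1 containing 5 mM KH2PO4, 20 mM KCl, 0.2 mM EDTA (pH 7.0), with DPFGSE water suppression. Ligand aliquots from 20 mM deutero-DMSO stock were added in the tube up to 5:1 ligand/G4. Imino and aromatic proton shifts were monitored.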

[7] = Binding affinity to synthetic Cy5-fluorescently labeled 20-mer hairpin duplex DNA by microscale thermophoresis method
Procedure, shortened: (§4)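 MST with Cy5-labelled oligonucleotides annealed at 1 µM in 5 mM KH2PO4/20 mM KCl (pH 7.0), then diluted in the same buffer with 0.1% Tween. DNA was held at 40 nM. Ligand was serially diluted 1:2 from a 4 mM DMSO stock and mixed 1:1 with DNA, giving 5% final DMSO. Kd was derived from thermophoresis binding curves.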

MCF7 = test: Cytotoxicity against human MCF7 cells assessed as reduction in cell viability measured after 48 hrs by combined MTT assay; type: functional, cell-based; conditions: MCF7, 48 h; procedure, shortened: as §2
Quadruplex DNA [8] = test: Binding affinity to synthetic c-MYC G4 quadruplex DNA up to 5:1 compound/DNA ratio by 1H-NMR analysis; type: nucleic-acid assay; procedure, shortened: as §3
A-375 = test: Cytotoxicity against human A375 cells assessed as reduction in cell viability measured after 48 hrs by combined MTT assay; type: functional, cell-based; conditions: A-375, 48 h; procedure, shortened: as §2
Jurkat [9] = test: Down regulation of c-MYC mRNA expression in human Jurkat cells at 25 uM measured after 24 hrs by RT-qPCR analysis relative to control; type: functional
Procedure, shortened: (§5)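 Jurkat cells were treated 24 h at 25 µM, and total RNA was extracted with TRI Reagent. 0.5 µg RNA was reverse transcribed with MMLV RT and random primers (22 °C 10 min, 42 °C 60 min). SYBR qPCR ran 40 cycles (95/59/72 °C) in duplicate with GAPDH as reference. Relative expression was calculated by the […] method from at least three independent experiments.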

HaCaT = test: Cytotoxicity against human HaCaT cells assessed as reduction in cell viability measured after 48 hrs by combined MTT assay; type: cell-based; procedure, shortened: as §2
Jurkat [10] = test: Down regulation of BCL2 mRNA expression in human Jurkat cells at 25 uM measured after 24 hrs by RT-qPCR analysis relative to control; type: functional; procedure, shortened: as §5
Quadruplex DNA [11] = test: Binding affinity to synthetic Cy5-fluorescently labeled c-KIT1 G4 quadruplex DNA by microscale thermophoresis method; type: nucleic-acid assay; procedure, shortened: as §4
Quadruplex DNA [12] = test: Binding affinity to synthetic Cy5-fluorescently labeled c-MYC G4 quadruplex DNA by microscale thermophoresis method; type: nucleic-acid assay; procedure, shortened: as §4
Jurkat [13] = test: Down regulation of BCL2 expression in human Jurkat cells at 25 uM measured after 24 hrs by Western blot analysis relative to control; type: functional
Procedure, shortened: (§6)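 Jurkat cells treated 24 h at 25 µM were lysed in 50 mM Hepes pH 7.4, 50 mM NaCl, 1% Triton with protease inhibitors. Protein was quantified by Bradford and run on 10% SDS-PAGE to nitrocellulose. Blots were probed with anti-Bcl-2, anti-c-Myc and anti-β-actin and detected by ECL. Densitometry was normalised to β-actin and expressed as % of control; three independent experiments.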

Jurkat [14] = test: Induction of apoptosis in human Jurkat cells assessed as late apoptotic cells at 25 uM measured after 48 hrs by Annexin V-FITC/propidium iodide staining based flow cytometry (reference value: 1.4%); type: functional
Jurkat [15] = test: Cytotoxicity against human Jurkat cells assessed as reduction in cell viability measured after 48 hrs by combined MTT and trypan blue staining based cell counting assay; type: functional; procedure, shortened: as §2
Quadruplex DNA [16] = test: Binding affinity to human Cy5-fluorescently labeled telomeric 23 G4 quadruplex DNA by microscale thermophoresis method; type: nucleic-acid assay; procedure, shortened: as §4
Jurkat [17] = test: Induction of apoptosis in human Jurkat cells assessed as early apoptotic cells at 25 uM measured after 48 hrs by Annexin V-FITC/propidium iodide staining based flow cytometry (reference value: 0.3%); type: functional
Jurkat [18] = test: Cytotoxicity against human Jurkat cells assessed as cell viability at 50 uM measured after 48 hrs by combined MTT and trypan blue staining based cell counting assay relative to control; type: functional; conditions: read-out: Activity; procedure, shortened: as §2
Quadruplex DNA [19] = test: Binding affinity to synthetic Cy5-fluorescently labeled BCL2 G4 quadruplex DNA by microscale thermophoresis method; type: nucleic-acid assay; procedure, shortened: as §4
Jurkat [20] = test: Down regulation of c-MYC expression in human Jurkat cells at 25 uM measured after 24 hrs by Western blot analysis relative to control; type: functional; procedure, shortened: as §6
NHDF = test: Cytotoxicity against HDF cells assessed as reduction in cell viability measured after 48 hrs by combined MTT assay; type: cell-based; conditions: Homo sapiens; procedure, shortened: as §2
Jurkat [21] = test: Induction of apoptosis in human Jurkat cells assessed as viable cells at 25 uM measured after 48 hrs by Annexin V-FITC/propidium iodide staining based flow cytometry (reference value: 97%); type: functional; conditions: read-out: Activity
Jurkat [22] = test: Cytotoxicity against human Jurkat cells assessed as reduction in cell viability at 50 uM measured after 48 hrs by combined MTT and trypan blue staining based cell counting assay; type: functional; procedure, shortened: as §2

In the case of CN(C)CCCOc1ccccc1-c1nc2c3ncn(CCCN(C)C)c3ncn2c1NC(C)(C)C, the ΔTm (Quadruplex DNA [1]) is reported as > 25 °C, the ΔTm [2] is reported as 3.5 °C and the ΔTm (Quadruplex DNA [3]) is reported as 5.7 °C. For the same molecule, the ΔTm (Quadruplex DNA [4]) was 4.5 °C and the ΔTm (Quadruplex DNA [5]) was 7.8 °C.

In the case of CN(C)CCCn1cnc2c1ncn1c(NC(C)(C)C)c(-c3ccc(Cl)cc3)nc21, the ΔTm (Quadruplex DNA [1]) is reported as 12.8 °C, the IC50 (HCT-116) is reported as > 100 µM and the Activity (Quadruplex DNA [6]) is reported as “Active”. For the same molecule, the Activity [7] was “inactive”, the IC50 (MCF7) was > 100 µM and the Activity (Quadruplex DNA [8]) was “Active”. The IC50 (A-375) was > 100 µM, the Activity (Jurkat [9]) was 66% and the IC50 (HaCaT) was > 100 µM. For the same molecule, the Activity (Jurkat [10]) was 67%, the Kd (Quadruplex DNA [11]) was 51 µM and the Kd (Quadruplex DNA [12]) was 26 µM. The Activity (Jurkat [13]) was 40%, the Activity (Jurkat [14]) was 99% and the Activity (Jurkat [15]) was “Dose-dependent effect”. It also gave an IC50 (Jurkat [15]) of 17 µM, a ΔTm [2] of -0.5 °C and a ΔTm (Quadruplex DNA [3]) of 2.4 °C. For the same molecule, the Activity (Quadruplex DNA [16]) was “inactive”, the ΔTm (Quadruplex DNA [4]) was 2.8 °C and the Activity (Jurkat [17]) was 0.5%. It also gave a viability at 50 µM (Jurkat [18]) of 25%, a ΔTm (Quadruplex DNA [5]) of 6.7 °C and a Kd (Quadruplex DNA [19]) of 60 µM. The Activity (Jurkat [20]) was 50%, the IC50 (NHDF) was 80 µM and the viability at 25 µM (Jurkat [21]) was 0.5%.

With CC(C)(C)Nc1c(-c2ccc(N3CCOCC3)cc2)nc2c3ncn(CCN4CCOCC4)c3ncn12 the ΔTm (Quadruplex DNA [1]) was 2.1 °C, the Activity (Jurkat [9]) was 27% and the Activity (Jurkat [13]) was “Active”. The Activity (Jurkat [14]) was 9%, the ΔTm [2] was 1.5 °C and the ΔTm (Quadruplex DNA [3]) was 1 °C. It also gave a ΔTm (Quadruplex DNA [4]) of 1.9 °C, an Activity (Jurkat [17]) of 8% and a ΔTm (Quadruplex DNA [5]) of 4.9 °C. For the same molecule, the Activity (Jurkat [20]) was “Active”, the viability at 25 µM (Jurkat [21]) was 79% and the Activity (Jurkat [22]) was “Active”.

For CC(C)(C)Nc1c(-c2ccccc2F)nc2c3ncn(CCN4CCOCC4)c3ncn12, the ΔTm (Quadruplex DNA [1]) was 1.9 °C, the ΔTm [2] was 0.5 °C and the ΔTm (Quadruplex DNA [3]) was 0.7 °C. For the same molecule, the ΔTm (Quadruplex DNA [4]) was 1 °C and the ΔTm (Quadruplex DNA [5]) was 2.6 °C.

In the case of CC(C)(C)Nc1c(-c2ccc(N3CCOCC3)cc2)nc2c3ncn(CCN4CCCC4)c3ncn12, the ΔTm (Quadruplex DNA [1]) is reported as 8.7 °C, the ΔTm [2] is reported as 6 °C and the ΔTm (Quadruplex DNA [3]) is reported as 2.2 °C. For the same molecule, the ΔTm (Quadruplex DNA [4]) was 2.9 °C and the ΔTm (Quadruplex DNA [5]) was 9.1 °C.

Source: ChEMBL document CHEMBL4402513, “Bio-Inspired Dual-Selective BCL-2/c-MYC G-Quadruplex Binders: Design, Synthesis, and Anticancer Activity of Drug-like Imidazo[2,1-i]purine Derivatives” (J Med Chem, 2020)
